Experimental data: ChEMBL document CHEMBL4602627, “Further exploration of the structure-activity relationship of imidazoquinolines; identification of potent C7-substituted imidazoquinolines” (Bioorg Med Chem Lett, 2020)
Calls of active or inactive are those of the source. The calls are words filed in the database; no cut-off is given here.

Experiments:
[1] = target: T1, Toll-like receptor 7/8 (Canis lupus familiaris) (UniProt A1XC23+H6BA89); assay: Agonist activity at TLR7/8 in dog PBMC assessed as increase in IFN-gamma secretion at 20 uM measured over 29 hrs by ELISA
[2] = target: T1, Toll-like receptor 7/8 (Canis lupus familiaris); assay: Agonist activity at TLR7/8 in dog PBMC assessed as increase in IL-12 secretion at 20 uM measured over 29 hrs by ELISA
[3] = target: T1, Toll-like receptor 7/8 (Canis lupus familiaris); assay: Agonist activity at TLR7/8 in dog PBMC assessed as TNFalpha secretion at 20 uM after 29 hrs by ELISA (reference value: 8 +/- 2 pg/ml); type: cell-based
Summary of the method: (§1)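 Canine PBMCs (2 × 10^6 cells/mL) were incubated with agonist at 20 µM for 29 h. TNFα, IL-12, IL-6, IL-10, IL-2 and IFNγ in the medium were measured by ELISA, in triplicate. Vehicle was 1% DMSO in water.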

[4] = target: T1, Toll-like receptor 7/8 (Canis lupus familiaris); assay: Agonist activity at TLR7/8 in dog PBMC assessed as maximal increase in IFN-gamma secretion at 20 uM after 30 to 48 hrs by ELISA; type: cell-based
[5] = target: T1, Toll-like receptor 7/8 (Canis lupus familiaris); assay: Agonist activity at TLR7/8 in dog PBMC assessed as IFNgamma secretion at 20 uM after 29 hrs by ELISA (reference value: 0.4 +/- 0.7 pg/ml); type: cell-based
Summary of the method: as §1

[6] = target: T1, Toll-like receptor 7/8 (Canis lupus familiaris); assay: Agonist activity at TLR7/8 in dog PBMC assessed as maximal increase in TNFalpha secretion at 20 uM after 30 to 48 hrs by ELISA; type: cell-based
[7] = target: T1, Toll-like receptor 7/8 (Canis lupus familiaris); assay: Agonist activity at TLR7/8 in dog PBMC assessed as IL-12 secretion at 20 uM after 29 hrs by ELISA (reference value: 18 +/- 8 pg/ml); type: cell-based
Summary of the method: as §1

[8] = target: T1, Toll-like receptor 7/8 (Canis lupus familiaris); assay: Agonist activity at TLR7/8 in dog PBMC assessed as IL-6 secretion at 20 uM after 29 hrs by ELISA (reference value: 310 +/- 90 pg/ml); type: cell-based
Summary of the method: as §1

[9] = target: T1, Toll-like receptor 7/8 (Canis lupus familiaris); assay: Agonist activity at TLR7/8 in dog PBMC assessed as IL-2 secretion at 20 uM after 29 hrs by ELISA (reference value: 47 +/- 20 pg/ml); type: cell-based
Summary of the method: as §1

[10] = target: T1, Toll-like receptor 7/8 (Canis lupus familiaris); assay: Agonist activity at TLR7/8 in dog PBMC assessed as IL-10 secretion at 20 uM after 29 hrs by ELISA (reference value: 33 +/- 16 pg/ml); type: cell-based
Summary of the method: as §1

[11] = target: T1, Toll-like receptor 7/8 (Canis lupus familiaris); assay: Agonist activity at TLR7/8 in dog PBMC assessed as maximal increase in IL-12 secretion at 20 uM after 30 to 48 hrs by ELISA; type: cell-based
[12] = Solubility of the compound at >100 uM; type: physicochemical
[13] = target: T1, Toll-like receptor 7/8 (Canis lupus familiaris); assay: Agonist activity at TLR7/8 in dog PBMC assessed as increase in TNFalpha secretion at 20 uM measured over 29 hrs by ELISA
[14] = target: T2, Toll-like receptor 7 (Homo sapiens) (UniProt Q9NYK1); assay: Agonist activity at human TLR7 expressed in HEK-Blue cells assessed as induction of NFkappaB activation by measuring increase in SEAP level by SEAP reporter gene-based UV-vis absorbance method relative to resiquimod; type: cell-based
T2 sequence (whole entry): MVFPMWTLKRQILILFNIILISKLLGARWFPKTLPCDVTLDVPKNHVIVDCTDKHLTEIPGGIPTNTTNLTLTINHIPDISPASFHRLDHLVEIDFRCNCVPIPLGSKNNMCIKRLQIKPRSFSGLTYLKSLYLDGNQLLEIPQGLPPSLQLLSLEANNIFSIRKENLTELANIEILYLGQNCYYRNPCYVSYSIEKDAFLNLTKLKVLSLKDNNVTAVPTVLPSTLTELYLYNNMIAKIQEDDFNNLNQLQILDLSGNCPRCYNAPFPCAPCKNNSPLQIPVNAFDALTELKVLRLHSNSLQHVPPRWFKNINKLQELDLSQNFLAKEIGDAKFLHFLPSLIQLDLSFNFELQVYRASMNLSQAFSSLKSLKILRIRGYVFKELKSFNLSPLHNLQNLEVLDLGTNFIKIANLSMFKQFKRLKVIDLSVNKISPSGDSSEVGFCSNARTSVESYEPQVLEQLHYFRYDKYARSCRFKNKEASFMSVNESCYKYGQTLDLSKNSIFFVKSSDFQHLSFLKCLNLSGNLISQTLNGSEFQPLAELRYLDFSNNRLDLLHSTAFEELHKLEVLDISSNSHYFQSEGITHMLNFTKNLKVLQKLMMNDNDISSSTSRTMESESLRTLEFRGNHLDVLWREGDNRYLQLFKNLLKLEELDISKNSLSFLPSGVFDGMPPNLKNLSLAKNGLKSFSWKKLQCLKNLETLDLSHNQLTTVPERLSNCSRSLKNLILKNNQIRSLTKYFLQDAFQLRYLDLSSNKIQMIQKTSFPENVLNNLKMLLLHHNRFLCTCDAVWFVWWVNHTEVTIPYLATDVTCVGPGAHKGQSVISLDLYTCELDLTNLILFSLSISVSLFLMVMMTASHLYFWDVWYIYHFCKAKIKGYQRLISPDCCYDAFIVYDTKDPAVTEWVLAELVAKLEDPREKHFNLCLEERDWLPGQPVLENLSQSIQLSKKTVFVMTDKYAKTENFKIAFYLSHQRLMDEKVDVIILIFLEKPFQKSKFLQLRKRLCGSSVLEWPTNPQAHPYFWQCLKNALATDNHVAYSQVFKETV

[15] = target: T3, Toll-like receptor 8 (Homo sapiens) (UniProt Q9NR97); assay: Agonist activity at human TLR8 expressed in HEK-Blue cells assessed as induction of NFkappaB activation by measuring increase in SEAP level by SEAP reporter gene-based UV-vis absorbance method relative to resiquimod; type: cell-based
T3 sequence (whole entry): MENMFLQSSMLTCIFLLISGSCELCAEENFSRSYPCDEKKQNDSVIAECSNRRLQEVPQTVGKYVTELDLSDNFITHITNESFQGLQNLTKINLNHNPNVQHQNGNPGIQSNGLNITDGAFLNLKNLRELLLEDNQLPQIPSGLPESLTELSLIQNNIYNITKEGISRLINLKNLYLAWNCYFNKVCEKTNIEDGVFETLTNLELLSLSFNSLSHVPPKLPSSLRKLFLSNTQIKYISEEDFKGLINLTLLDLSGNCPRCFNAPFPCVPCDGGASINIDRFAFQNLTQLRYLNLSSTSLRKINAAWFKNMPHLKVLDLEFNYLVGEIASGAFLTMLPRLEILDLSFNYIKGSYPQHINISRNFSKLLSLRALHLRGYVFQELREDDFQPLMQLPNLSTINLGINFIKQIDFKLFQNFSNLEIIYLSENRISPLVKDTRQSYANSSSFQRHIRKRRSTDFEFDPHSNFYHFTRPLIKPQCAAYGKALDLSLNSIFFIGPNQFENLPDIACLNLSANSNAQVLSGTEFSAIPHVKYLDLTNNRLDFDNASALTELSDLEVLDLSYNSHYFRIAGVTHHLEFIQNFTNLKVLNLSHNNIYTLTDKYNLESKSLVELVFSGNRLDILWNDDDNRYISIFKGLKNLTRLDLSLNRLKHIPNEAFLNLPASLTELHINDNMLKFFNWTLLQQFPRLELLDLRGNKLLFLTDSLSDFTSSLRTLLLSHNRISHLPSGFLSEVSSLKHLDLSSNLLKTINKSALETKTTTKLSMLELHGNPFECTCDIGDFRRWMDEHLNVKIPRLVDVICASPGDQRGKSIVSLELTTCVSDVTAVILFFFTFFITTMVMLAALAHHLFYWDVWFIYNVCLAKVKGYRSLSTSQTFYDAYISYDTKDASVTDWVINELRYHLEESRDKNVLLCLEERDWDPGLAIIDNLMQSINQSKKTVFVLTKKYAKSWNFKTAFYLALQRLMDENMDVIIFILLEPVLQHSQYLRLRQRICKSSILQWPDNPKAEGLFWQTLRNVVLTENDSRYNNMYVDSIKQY

[16] = target: T2, Toll-like receptor 7 (Homo sapiens); assay: Agonist activity at human TLR7 expressed in HEK-Blue cells assessed as induction of NFkappaB activation by measuring increase in SEAP level by SEAP reporter gene-based UV-vis absorbance method relative to imiquimod; type: cell-based

Activity [1] | Activity [2] | Activity [3] | Activity [4] | Activity [5] | Activity [6] | Activity [7] | Activity [8] | Activity [9] | Activity [10] | Activity [11] | solubility [12] | Activity [13] | fold change (FC) [14] | fold change (FC) [15] | fold change (FC) [16] | Structure (SMILES)
Active | Active | 114 pg/mL | Active | 5 pg/mL | Active | 781 pg/mL | 280 pg/mL | 50 pg/mL | 20 pg/mL | Active | Insoluble | Active |  |  |  | CCOCc1nc2c(N)nc3cc(Cl)ccc3c2n1CC(C)C
Active | Active | 10 pg/mL | Active | 13 pg/mL | Active | 920 pg/mL | 350 pg/mL | 60 pg/mL | 37 pg/mL | Active | Insoluble | Active |  |  |  | CCCCc1nc2c(N)nc3cc(C#N)ccc3c2n1CC(C)C
 |  | 80 pg/mL |  | 0.2 pg/mL | Active | 13 pg/mL | 214 pg/mL | 46 pg/mL | 6 pg/mL | Active | Insoluble | Active |  |  |  | CCOCc1nc2c(N)nc3cc(C#N)ccc3c2n1CC(C)(C)O
Active | Active | 7 pg/mL | Active | 4 pg/mL | Active | 190 pg/mL | 71 pg/mL | 57 pg/mL | 6 pg/mL | Active | Insoluble |  |  |  |  | CCOCc1nc2c(N)nc3cc(C#N)ccc3c2n1CC(C)C

More lines, now with the values behind:

Structure (SMILES) | Activity [1] | Activity [2] | Activity [3] | Activity [4] | Activity [5] | Activity [6] | Activity [7] | Activity [8] | Activity [9] | Activity [10] | Activity [11] | solubility [12] | Activity [13] | fold change (FC) [14] | fold change (FC) [15] | fold change (FC) [16]
CCOCc1nc2c(N)nc3ccccc3c2n1CC(C)(C)O [RESIQUIMOD] | Active | Active | 190 pg/mL | Active | 26 pg/mL | Active | 2800 pg/mL | 380 pg/mL | 120 pg/mL | 21 pg/mL | Active | Insoluble | Active |  |  | 
CCOCc1nc2c(N)nc3cc(Cl)ccc3c2n1CC(C)(C)O | Active | Active | 70 pg/mL | Active | 16 pg/mL | Active | 1900 pg/mL | 320 pg/mL | 76 pg/mL | 12 pg/mL | Active | Insoluble | Active |  |  | 
CCCCc1nc2c(N)nc3cc(OC)ccc3c2n1CC(C)C |  | Active | 49 pg/mL | Active | 0 pg/mL | Active | 746 pg/mL | 500 pg/mL | 30 pg/mL | 37 pg/mL | Active | Insoluble | Active |  |  | 
CCCCc1nc2c(N)nc3cc(Cl)ccc3c2n1CC(C)(C)O | Active | Active | 22 pg/mL | Active | 13 pg/mL | Active | 1700 pg/mL | 230 pg/mL | 55 pg/mL | 7 pg/mL | Active | Insoluble | Active | < 2 | < 4 | < 100
CCCCc1nc2c(N)nc3cc(C#N)ccc3c2n1CC(C)(C)O | Active | Active | 44 pg/mL | Active | 12 pg/mL | Active | 418 pg/mL | 290 pg/mL | 45 pg/mL | 14 pg/mL | Active | Insoluble | Active |  |  | 
CC(C)Cn1cnc2c(N)nc3ccccc3c21 [IMIQUIMOD] | Active | Active | 25 pg/mL | Active | 18 pg/mL | Active | 1200 pg/mL | 300 pg/mL | 85 pg/mL | 16 pg/mL | Active | Insoluble | Active |  |  | 
CCCCc1nc2c(N)nc3cc(Cl)ccc3c2n1CC(C)C | Active | Active | 91 pg/mL | Active | 7 pg/mL | Active | 760 pg/mL | 240 pg/mL | 63 pg/mL | 14 pg/mL | Active | Insoluble | Active |  |  | 
